Results: ChEMBL document CHEMBL1158347, “Substituted quinazolines, part 3. Synthesis, in vitro antitumor activity and molecular modeling study of certain 2-thieno-4(3H)-quinazolinone analogs” (2009)

What was measured:
Assay type in all cases: functional
[1] = Growth inhibition of human leukemia cells after 48 hrs; details: Leukemia cell
In short: (§1)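 NCI in vitro disease-oriented human tumor cell line screen. Compounds passing a one-dose primary assay (MCF-7, NCI-H460, SF-268; pass = growth of any line reduced to 32% or less) were tested on the 60-line panel over a 5-log dose range. Compounds were dissolved in DMSO, with under 1% DMSO in final dilutions, and tested in duplicate at 6×10^4 cells/ml. Cells were incubated at 37 °C in 5% CO2 for 48 h, then diluted 10-fold in saline and counted with a Coulter counter, with counts corrected for dilution. Controls held PBS/DMSO at identical dilutions. GI50 was reported per line and as subpanel/full-panel mean-graph midpoint.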

[2] = Growth inhibition of human renal cancer cells after 48 hrs; details: Cancer cell lines; in short: as §1
[3] = Growth inhibition of human melanoma cells after 48 hrs; details: Melanoma cell; in short: as §1
[4] = Growth inhibition of human Colon cancer cells after 48 hrs; details: Cancer cell lines; in short: as §1
[5] = Growth inhibition of human prostate cancer cells after 48 hrs; details: Cancer cell lines; in short: as §1
[6] = Growth inhibition of human breast cancer cells after 48 hrs; details: Cancer cell lines; in short: as §1
[7] = Growth inhibition of human ovarian cancer cells after 48 hrs; details: Cancer cell lines; in short: as §1
NSCLC = assay: Growth inhibition of human NSCLC cells after 48 hrs; in short: as §1
[8] = Growth inhibition of human CNS cancer cells after 48 hrs; details: Cancer cell lines; in short: as §1
SK-MEL-2 = assay: Growth inhibition of human SK-MEL-2 cells after 48 hrs; details: SK-MEL-2, 48 h; in short: as §1
CCRF-CEM = assay: Growth inhibition of human CCRF-CEM cells after 48 hrs; in short: as §1
HL-60(TB) = assay: Growth inhibition of human HL-60(TB) cells after 48 hrs; details: HL-60, 48 h
In short: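 NCI 60-cell-line screen over a 5-log dose range. Compounds were dissolved in DMSO, final DMSO under 1%. Duplicate wells were seeded at 6×10^4 cells/ml, with PBS/DMSO vehicle controls at identical dilutions. Cells were incubated 48 h at 37 °C in humidified 5% CO2, diluted 10-fold in saline, and counted by Coulter counter with dilution correction. GI50 read-out.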

UACC-257 = assay: Growth inhibition of human UACC257 cells after 48 hrs; details: UACC-257, 48 h; in short: as §1
SF-539 = assay: Growth inhibition of human SF539 cells after 48 hrs; details: SF-539, 48 h; in short: as §1
K562 = assay: Growth inhibition of human K562 cells after 48 hrs; details: K562, 48 h; in short: as §1
RPMI-8226 = assay: Growth inhibition of human RPMI8226 cells after 48 hrs; details: RPMI-8226, 48 h; in short: as §1
MCF7 = assay: Growth inhibition of human MCF7 cells after 48 hrs; details: MCF7, 48 h; in short: as §1
[9] = read-out: LC50 (the source's name)

`O=c1c2cc(I)ccc2nc(-c2cccs2)n1O` gave a GI50 [1] of 34.3 µM, a TGI [1] of over 100 µM and a GI50 [2] of 49.8 µM. It also gave a TGI [2] of over 100 µM, a GI50 [3] of 57.3 µM and a TGI [3] of 97.1 µM. The GI50 [4] was 45.8 µM, the TGI [4] was over 100 µM and the GI50 [5] was 39.9 µM. It also gave a TGI [5] of 98.4 µM, a GI50 [6] of 39.4 µM and a TGI [6] of over 100 µM. The GI50 [7] was 32.1 µM, the TGI [7] was 87.9 µM and the GI50 (NSCLC) was 33.2 µM. The TGI (NSCLC) was 91.2 µM, the GI50 [8] was 33.2 µM and the TGI [8] was 94.4 µM.

`O=c1c2cc(I)ccc2nc(-c2cccs2)n1/N=C/c1ccccc1` gave a GI50 [1] of 63.4 µM, a TGI [1] of over 100 µM and a GI50 [2] of over 100 µM. For the same compound, the TGI [2] was over 100 µM, the GI50 [3] was 90.3 µM and the TGI [3] was over 100 µM. For the same compound, the GI50 [4] was over 100 µM, the TGI [4] was over 100 µM and the GI50 [5] was over 100 µM. It also gave a TGI [5] of over 100 µM, a GI50 [6] of over 100 µM and a TGI [6] of over 100 µM. The GI50 [7] was over 100 µM, the TGI [7] was over 100 µM and the GI50 (NSCLC) was over 100 µM. For the same compound, the TGI (NSCLC) was over 100 µM, the GI50 [8] was over 100 µM and the TGI [8] was over 100 µM.

With `CC(=O)CC(=O)Nn1c(-c2cccs2)nc2ccc(I)cc2c1=O` the GI50 [1] was 38.5 µM, the TGI [1] was over 100 µM and the GI50 [2] was 28.9 µM. The TGI [2] was 85.1 µM, the GI50 [3] was 37.7 µM and the TGI [3] was 85.3 µM. It also gave a GI50 [4] of 28.1 µM, a TGI [4] of 90.9 µM and a GI50 [5] of 20.6 µM. It also gave a TGI [5] of over 100 µM, a GI50 [6] of 24.9 µM and a TGI [6] of 82.1 µM. For the same compound, the GI50 [7] was 40.9 µM, the TGI [7] was 93.6 µM and the GI50 (NSCLC) was 27.5 µM. It also gave a TGI (NSCLC) of 86.4 µM, a GI50 [8] of 27.9 µM and a TGI [8] of 89.1 µM.

Compound `O=c1c2cc(I)ccc2nc(-c2cccs2)n1Nc1ccccc1` has a GI50 (SK-MEL-2) of 0.3 µM, a TGI (SK-MEL-2) of 2 µM and a GI50 [1] of 12.7 µM. The TGI [1] was 87.1 µM, the GI50 [2] was 19.7 µM and the TGI [2] was 93.1 µM. It also gave a GI50 (CCRF-CEM) of 51 µM, a TGI (CCRF-CEM) of over 100 µM and a CC50 (CCRF-CEM; [9]) of over 100 µM. The GI50 (HL-60(TB)) was 0.4 µM, the TGI (HL-60(TB)) was over 100 µM and the CC50 (HL-60(TB); [9]) was over 100 µM. The GI50 [3] was 8.5 µM, the TGI [3] was 85.9 µM and the GI50 (UACC-257) was 32 µM. The TGI (UACC-257) was over 100 µM, the GI50 [4] was 6.5 µM and the TGI [4] was 79.2 µM. It also gave a GI50 (SF-539) of 34 µM, a TGI (SF-539) of over 100 µM and a CC50 (SF-539; [9]) of over 100 µM. For the same compound, the GI50 [5] was 1.61 µM, the TGI [5] was over 100 µM and the GI50 (K562) was 0.3 µM. For the same compound, the TGI (K562) was 23 µM, the GI50 [6] was 5.9 µM and the TGI [6] was over 100 µM. It also gave a GI50 (RPMI-8226) of 5 µM, a TGI (RPMI-8226) of over 100 µM and a CC50 (RPMI-8226; [9]) of over 100 µM. It also gave a GI50 [7] of 8.6 µM, a TGI [7] of 80.1 µM and a GI50 (NSCLC) of 8.6 µM. The TGI (NSCLC) was 88 µM, the GI50 (MCF7) was 2 µM and the TGI (MCF7) was over 100 µM. For the same compound, the CC50 (MCF7; [9]) was over 100 µM, the GI50 [8] was 16.3 µM and the TGI [8] was 81.9 µM.

For `O=c1c2cc(I)ccc2nc(-c2cccs2)n1-c1ccc(S(=O)(=O)Nc2nccs2)cc1`, the GI50 [1] was 54 µM, the TGI [1] was over 100 µM and the GI50 [2] was 34.2 µM. It also gave a TGI [2] of 84.3 µM, a GI50 [3] of 45.2 µM and a TGI [3] of 84.8 µM. The GI50 [4] was 44.7 µM, the TGI [4] was 94.6 µM and the GI50 [5] was 32.9 µM. The TGI [5] was over 100 µM, the GI50 [6] was 34.8 µM and the TGI [6] was 88.3 µM. For the same compound, the GI50 [7] was 46.5 µM, the TGI [7] was over 100 µM and the GI50 (NSCLC) was 38.7 µM. It also gave a TGI (NSCLC) of 89.5 µM, a GI50 [8] of 41.4 µM and a TGI [8] of 87.7 µM.
